Test results reported in ChEMBL document CHEMBL1129554, “6-Substituted and 5,6-disubstituted derivatives of uridine: stereoselective synthesis, interaction with uridine phosphorylase, and in vitro antitumor activity” (J Med Chem, 1996).
Converted amounts (≈) assume the structure as drawn.

Tests used:
[1] = Efficacy was determined as ratio of Vmax to that of Km; format: ADME
Summary of the method: (§1)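 Homogeneous E. coli uridine phosphorylase in 50 mM phosphate buffer at 37 °C. pH 6 was used for 5-fluoro analogues and pH 7.5 for the others, so the neutral form predominates. Phosphorolysis was followed spectrophotometrically as the decrease in absorbance, 285 nm for 5-fluoro and 280 nm for the rest. Initial rates were taken over 20 s. Apparent Km and Vmax came from a Wilkinson fit, and efficacy = Vmax/Km.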

[2] = Catalytical constant (Vmax) was evaluated; format: ADME; summary of the method: as §1
IM-9 = assay: In vitro antitumor activity in IM-9 cell lines; format: functional, cell-based; details: Homo sapiens
Summary of the method: (§2)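 Cytotoxicity was measured as inhibition of [¹⁴C]-L-leucine incorporation into protein. Triplicate cultures held 2 × 10⁴ cells/well, or 10⁵ PHA-stimulated peripheral blood lymphocytes, in RPMI 1640 with 10% FCS, 5% CO₂, 37 °C. Label (0.5 µCi/mL) was present for the final 24 h of a 3-day culture (4 days for PHA-Ly). Protein was precipitated with perchloric acid and counted. IC50 (µg/mL) was taken from dose-response curves.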

K562 = assay: In vitro antitumor activity in K-562 cell lines; format: functional, cell-based; details: Homo sapiens; summary of the method: as §2
MOLT-3 = assay: In vitro antitumor activity in MOLT-3 cell lines; format: functional, cell-based; details: Homo sapiens; summary of the method: as §2
PHA-Ly = assay: IIn vitro antitumor activity in PHA-Ly cell lines; format: functional, cell-based; details: Homo sapiens; summary of the method: as §2
U-937 = assay: In vitro antitumor activity in U-937 cell lines; format: functional, cell-based; details: Homo sapiens; summary of the method: as §2
[3] = Catalytical constant (app Km)of the compound was evaluated at pH 6; format: ADME; details: read-out: Km app; summary of the method: as §1
[4] = Catalytical constant (app Km)of the compound was evaluated at pH 7.5; format: ADME; details: read-out: Km app; summary of the method: as §1

Compound: O=c1[nH]c(=O)n(C2O[C@H](CO)[C@@H](O)[C@H]2O)c(CO)c1F (some centres undefined)
- Efficacy [1]: 0.09
- Vmax [2]: 370 uM min-1 (mg of protein)-1
- IC50 (IM-9): 3 µg/mL (≈ 10.3 µM)
- IC50 (K562): 4.9 µg/mL (≈ 16.8 µM)
- IC50 (MOLT-3): 1.2 µg/mL (≈ 4.11 µM)
- IC50 (PHA-Ly): 2.8 µg/mL (≈ 9.58 µM)
- IC50 (U-937): 3.7 µg/mL (≈ 12.7 µM)
- Km [3]: 4000 µM

Compound: Cc1c(F)c(=O)[nH]c(=O)n1C1O[C@H](CO)[C@@H](O)[C@H]1O (some centres undefined)
- Efficacy [1]: 0.05
- Vmax [2]: 67 uM min-1 (mg of protein)-1
- IC50 (IM-9): > 10 µg/mL
- IC50 (K562): > 10 µg/mL
- IC50 (MOLT-3): > 10 µg/mL
- IC50 (PHA-Ly): > 10 µg/mL
- IC50 (U-937): > 10 µg/mL
- Km [3]: 1360 µM

Compound: O=c1cc(CF)n(C2O[C@H](CO)[C@@H](O)[C@H]2O)c(=O)[nH]1 (some centres undefined)
- Km [4]: 300 µM
- Efficacy [1]: 0.99
- Vmax [2]: 297 uM min-1 (mg of protein)-1
- IC50 (IM-9): 9.9 µg/mL (≈ 35.8 µM)
- IC50 (K562): > 10 µg/mL
- IC50 (MOLT-3): > 10 µg/mL
- IC50 (PHA-Ly): > 10 µg/mL
- IC50 (U-937): > 10 µg/mL

Compound: O=c1cc(CO)n(C2O[C@H](CO)[C@@H](O)[C@H]2O)c(=O)[nH]1 (some centres undefined)
- Km [4]: 476 µM
- Efficacy [1]: 0.53
- Vmax [2]: 254 uM min-1 (mg of protein)-1
- IC50 (IM-9): > 10 µg/mL
- IC50 (K562): > 10 µg/mL
- IC50 (MOLT-3): > 10 µg/mL
- IC50 (PHA-Ly): 98 µg/mL (≈ 357 µM)
- IC50 (U-937): > 10 µg/mL

Compound: CCCc1cc(=O)[nH]c(=O)n1C1O[C@H](CO)[C@@H](O)[C@H]1O (some centres undefined)
- Km [4]: 1150 µM
- Efficacy [1]: 0.03
- Vmax [2]: 40 uM min-1 (mg of protein)-1

Compound: O=c1[nH]cc(F)c(=O)[nH]1 [FLUOROURACIL]
- IC50 (IM-9): 0.34 µg/mL (≈ 2.61 µM)
- IC50 (K562): 4.3 µg/mL (≈ 33.1 µM)
- IC50 (MOLT-3): 1.2 µg/mL (≈ 9.23 µM)
- IC50 (PHA-Ly): 1.4 µg/mL (≈ 10.8 µM)
- IC50 (U-937): 0.5 µg/mL (≈ 3.84 µM)

Compound: CCc1cc(=O)[nH]c(=O)n1C1O[C@H](CO)[C@@H](O)[C@H]1O (some centres undefined)
- Km [4]: 1200 µM
- Efficacy [1]: 0.15
- Vmax [2]: 175 uM min-1 (mg of protein)-1

Compound: O=c1[nH]c(=O)n([C@@H]2O[C@H](CO)[C@@H](O)[C@H]2O)c(CF)c1F
- Efficacy [1]: 0.06
- Vmax [2]: 57 uM min-1 (mg of protein)-1
- IC50 (IM-9): > 10 µg/mL
- IC50 (K562): > 10 µg/mL
- IC50 (MOLT-3): 3.5 µg/mL (≈ 11.9 µM)
- IC50 (PHA-Ly): 4.5 µg/mL (≈ 15.3 µM)
- IC50 (U-937): 3.7 µg/mL (≈ 12.6 µM)
- Km [3]: 979 µM

Compound: O=c1[nH]c(=O)n([C@@H]2O[C@H](CO)[C@@H](O)[C@H]2O)cc1F [5-FLUOROURIDINE]
- Efficacy [1]: 2.1
- Vmax [2]: 323 uM min-1 (mg of protein)-1
- IC50 (IM-9): < 0.01 µg/mL
- IC50 (K562): 0.026 µg/mL (≈ 0.0992 µM)
- IC50 (MOLT-3): < 0.01 µg/mL
- IC50 (PHA-Ly): < 0.1 µg/mL
- IC50 (U-937): < 0.01 µg/mL
- Km [3]: 152 µM
